Among the data in ChEMBL document CHEMBL4052694, “Discovery of novel 5-oxa-2,6-diazaspiro[3.4]oct-6-ene derivatives as potent, selective, and orally available somatostatin receptor subtype 5 (SSTR5) antagonists for treatment of type 2 diabetes mellitus” (Bioorg Med Chem, 2017) are Activity values, retold here.

The test system of data set [1] is Mus musculus. Nature of the data set: Toxicity in HFD-fed C57BL/6J mouse assessed as induction of hypoglycemia at 10 mg/kg, po after 1 hr. Particulars: in vivo. The format is organism-based.
Data set [2] concerns Mus musculus. Nature of the data set: Antidiabetic activity in HFD-fed C57BL/6J mouse assessed as decrease in blood glucose AUC at 10 mg/kg, po pretreated for 1 hr followed by glucose challenge after 1 hr of compound dosing measured up to 120 mins post glucose challenge by OGTT. In kind it is functional, organism-based. The essentials:
(§1)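 Male C57BL/6J mice on high-fat diet for ten days. Fasted overnight and grouped by weight and blood glucose at 12.5 h. Compound given orally at 1, 3, 10 or 30 mg/kg in 0.5% methylcellulose at 15 h; oral glucose 5 g/kg at 16 h.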

The subject of data set [3] is Mus musculus. Nature of the data set: Antidiabetic activity in HFD-fed C57BL/6J mouse assessed as decrease in blood glucose level at 10 mg/kg, po pretreated for 1 hr followed by glucose challenge by OGTT. The format is functional, organism-based. The essentials:
as §1

For data set [4], the system named is Mus musculus. Nature of the data set: Antidiabetic activity in HFD-fed C57BL/6J mouse assessed as increase in insulin secretion at 10 mg/kg, po pretreated for 1 hr followed by glucose challenge by OGTT. In kind it is functional, organism-based.

Structures are written as SMILES. Calls of active or inactive are those of the source. The calls are words filed in the database; no cut-off is given here.

In the case of `COc1ccc(Cl)cc1C(=O)NCCc1ccc(S(=O)(=O)NC(=O)NC2CCCCC2)cc1` [GLYBURIDE], in the data set on Mus musculus [1], the Activity entry was “Toxic”. The outcome in the data set on Mus musculus [2], in the data set with Mus musculus [3] and in the data set with Mus musculus [4] was Active.
